Assays:
[1] = Fraction of 88Y (%) released from chelate after incubation in serum for 15 hours; type: ADME
How it was run: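 p-Nitrobenzyl DTPA derivatives converted to p-isothiocyanato form, conjugated to antibody B72.3, labeled with 88Y. Conjugates incubated in serum 15 h; released 88Y assessed by size-exclusion HPLC (TSK 3000SW, MES/Cl− buffer 0.02 M MES, 0.15 M NaCl, pH 6.5). 88Y-albumin eluted at 7.7 min, assigned against molecular weight standard. Injectate aliquots counted for HPLC recovery.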

[2] = Yttrium(III) stability constant of the compound.; type: physicochemical
How it was run: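 Spectrophotometric competition at 25 °C, μ = 0.1 M. Y(III) (3.950 × 10⁻⁶ M) with Arsenazo III (2.00 × 10⁻⁵ M) at pH 3.90, titrated with ligand aliquots. Absorbance drop at 652 nm after each equilibration gave conditional constants, converted to log K. Y–AAIII ML and ML₂ constants and extinction coefficients first obtained by titrating dye with YCl₃.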

Mus musculus = species: Mus musculus; assay: Percent injected dose per gram at 168 hour for mice injected with 88Y-Ligand-B 72.3; type: functional, organism-based

Row | 88Y-serum [1] | Log K [2] | SMILES | ID/g femur (Mus musculus)
1 | 7% | 21.7 | O=C(O)CN(CCN(CC(=O)O)C(Cc1ccc([N+](=O)[O-])cc1)CN(CC(=O)O)CC(=O)O)CC(=O)O (centres undefined) | 5.2%
2 | 6.27% | 22.5 | CC(CN(CC(=O)O)CC(Cc1ccc([N+](=O)[O-])cc1)N(CC(=O)O)CC(=O)O)N(CC(=O)O)CC(=O)O (centres undefined) | 2.5%
3 | 3.79% | 24.7 | O=C(O)CN(CC(=O)O)[C@H](Cc1ccc([N+](=O)[O-])cc1)CN(CC(=O)O)[C@@H]1CCCC[C@H]1N(CC(=O)O)CC(=O)O | 3.6%
4 | – | 21.5 | O=C(O)CN(CCN(CC(=O)O)CC(Cc1ccc([N+](=O)[O-])cc1)N(CC(=O)O)CC(=O)O)CC(=O)O (centres undefined) | 4.3%
5 | 4.84% | 22.5 | CC(CN(CC(=O)O)CC(=O)O)N(CC(=O)O)CC(Cc1ccc([N+](=O)[O-])cc1)N(CC(=O)O)CC(=O)O (centres undefined) | 3%
6 | – | 22.4 | O=C(O)CN(CCN(CC(=O)O)CC(=O)O)CCN(CC(=O)O)CC(=O)O [PENTETIC ACID] | –
7 | 18.5% | 24.4 | O=C(O)CN(CC(=O)O)[C@@H](Cc1ccc([N+](=O)[O-])cc1)CN(CC(=O)O)[C@@H]1CCCC[C@H]1N(CC(=O)O)CC(=O)O | 6.1%
8 | – | 24.2 | O=C(O)CN(CCN(CC(=O)O)[C@@H]1CCCC[C@H]1N(CC(=O)O)CC(=O)O)CC(=O)O | –
